Measured values from different studies.
Target: Fibroblast growth factor receptor 4 (FGFR4, Homo sapiens, UniProt P22455)

Cc1c(C(=O)O)cc(-c2ccc(C3CCNCC3)cc2)c2ccc(-c3ccc(C(F)(F)F)cc3)cc12 — remaining binding (cell-free assay, competition with immobilised ligand; 1 µM): 100%
O=C(NCCCN1CCOCC1)c1ccc(Nc2ncc(Cl)c(-c3ccc(Cl)s3)n2)cc1 — remaining binding (binding, competition with immobilised ligand; 1 µM): 89%
CN(CCCC(F)(F)F)c1nccc(-c2cnn3ncccc23)n1 — remaining binding (binding; 1 µM): 96%
C[C@H](c1ccc(F)cc1)N(Cc1cccc(C(=O)O)c1)C(=O)c1cnc2ccccc2c1 — remaining binding (cell-free assay, competition with immobilised ligand; 1 µM): 91%
FC(F)(F)Oc1cccc(-c2cnc3ccc(-c4ccncc4)nn23)c1 — remaining binding (cell-free assay, competition with immobilised ligand; 5 µM): 98%
N[C@@H]1CCN(c2nccc(-c3cnn4ncccc34)n2)C1 — remaining binding (binding; 1 µM): 96%
Cc1cnc(Nc2ccc(C(=O)N3CCC(N4CCCC4)CC3)cc2)nc1-c1cc2ccccc2s1 — remaining binding (binding, competition with immobilised ligand; 1 µM): 76%
C[C@H]1CCN(c2nccc(-c3cnn4ncccc34)n2)C1 — remaining binding (binding; 1 µM): 76%
CN([C@@H]1CCc2c(CC(=O)O)c3cc(S(C)(=O)=O)ccc3n2C1)S(=O)(=O)c1ccc(F)cc1 — remaining binding (cell-free assay, competition with immobilised ligand; 1 µM): 99%
COc1cnc(Nc2cccc(S(N)(=O)=O)c2)nc1N1CCN(c2ccccc2)C(=O)C1 — remaining binding (binding, competition with immobilised ligand; 1 µM): 100%
COc1ccnn2ncc(-c3ccnc(N(C)C)n3)c12 — remaining binding (binding; 1 µM): 100%
CCOCCn1cc(C(=O)Nc2ccc(-n3nc(-c4cccnc4)cc3C(F)(F)F)cn2)ccc1=O — remaining binding (cell-free assay, competition with immobilised ligand; 1 µM): 100%
Cc1cnn2ncc(-c3ccnc(N(C)C)n3)c2c1 — remaining binding (binding; 1 µM): 97%
CCN1CCN(Cc2ccc(C(=O)Nc3ccc(C)c(Oc4ccc5c(c4)CC(=O)N5)c3)cc2C(F)(F)F)CC1 — remaining binding (binding, competition with immobilised ligand; 1 µM): 100%
O=C(Nc1ccc(Oc2ccc(F)cc2)cc1)N1CCc2ncccc2[C@H]1c1ccc(F)cc1 — remaining binding (cell-free assay, competition with immobilised ligand; 1 µM): 95%
O=C(c1ccc(Nc2ncc(Cl)c(-c3cc4ccccc4s3)n2)cc1)N1CCC(N2CCCC2)CC1 — remaining binding (binding, competition with immobilised ligand; 1 µM): 77%
CN(C)c1nccc(-c2cnn3ncccc23)n1 — remaining binding (binding; 1 µM): 100%
C[C@@H](c1ccc(-n2cnc3c(N)ncnc32)cc1)N1CCc2nn(C)c(Cc3ccccc3)c2C1=O — remaining binding (binding, competition with immobilised ligand; 0.1 µM): 97%
N#CC1(c2ccccn2)CCN(Cc2cc(C(=O)N3CCCC3)c(=O)n3ccccc23)CC1 — remaining binding (cell-free assay, competition with immobilised ligand; 1 µM): 90%
CC1CCCN1c1nccc(-c2cnn3ncccc23)n1 (stereo not shown) — remaining binding (binding; 1 µM): 100%
O=C(Nc1c[nH]nc1C(=O)NC1CCNCC1)c1cc(F)cc(F)c1 — remaining binding (binding, competition with immobilised ligand; 1 µM): 100%
COc1ncc2cc3ccccc3nc2c1C#N — remaining binding (cell-free assay, competition with immobilised ligand; 5 µM): 88%
